Drawing on ChEMBL document CHEMBL1159046, “New thalidomide analogues derived through Sonogashira or Suzuki reactions and their TNF expression inhibition profiles” (Bioorg Med Chem, 2010), this text covers Activity, viability and inhibition for 27 compounds.

Data set [1] deals with Jurkat. The data set is described as follows: Cytotoxicity against human Jurkat T cells assessed as cell death at 100 uM after 24 hrs by flow cytometry. The class given is functional. The procedure, abridged: (§1)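 Jurkat T cells treated 24 h with compound (final DMSO 0.1%); cell death taken as % of cells with reduced size and granularity on flow cytometric forward- vs side-scatter plot, outside gate set on major solvent-only population; viability confirmed by propidium iodide staining (570 nm, FL2). Triplicate, racemic compounds.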
For orientation: In flow cytometry, cells or beads pass a laser one at a time.

Data set [2] deals with Jurkat. Put plainly: Cytotoxicity against human Jurkat T cells assessed as viable cells at 10 uM after 24 hrs by flow cytometry. The class given is functional. The conditions noted are these: read-out: Activity. In a few lines: (§2)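 FRT-Jurkat TNF reporter cells were exposed to compound (racemic, 0.1% DMSO final) for 24 h and analysed by flow cytometry on FSC/SSC. Viable cells were counted as those inside the gate around the main population of solvent-only cells. Viability was confirmed by propidium iodide fluorescence at 570 nm (FL2). Assays were run in triplicate.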

In data set [3] the test system is Jurkat. The data set is described as follows: Induction of apoptosis in human Jurkat T cells at 10 uM after 24 hrs by flow cytometry. Type of data set: functional. The procedure, abridged:
(§3)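 Apoptosis in Jurkat T cells after 24 h compound exposure: cells stained with FITC-labelled substrate for cleaved caspase-3 (NucView-488), % cells with increased green fluorescence counted by flow cytometry with positivity gate; solvent (0.1% DMSO) and untreated controls. Triplicate, racemic compounds; three independent experiments.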

In data set [4] the test system is Jurkat. Put plainly: Cytotoxicity against human Jurkat T cells assessed as cell death at 10 uM after 24 hrs by flow cytometry. Type of data set: functional. In a few lines: as §1
Data set [5] has as its system Jurkat. Put plainly: Inhibition of NF-kappaB-mediated TNF expression in human Jurkat T cells coexpressing GFP reporter gene at 100 uM by flow cytometry. The class given is cell-based. The procedure, abridged:
(§4)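 Jurkat cells stably carrying GFP under an NF-κB-responsive human TNF promoter (FRT-Jurkat TNF) were treated with racemic compound (0.1% DMSO final) for 24 h. GFP was read by flow cytometry at 515 nm ([…]), gated on viable FSC/SSC cells. Inhibition is the percentage decrease in GFP versus 0.1% solvent control. Assays were run in triplicate.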
In general terms: In a reporter assay the amount or activity of a reporter protein is the signal.

Data set [6] deals with Jurkat. Put plainly: Inhibition of NF-kappaB-mediated TNF expression in human Jurkat T cells coexpressing GFP reporter gene at 10 uM by flow cytometry. The class given is cell-based. The procedure, abridged:
as §4

Data set [7] deals with Jurkat. Put plainly: Induction of apoptosis in human Jurkat T cells at 100 uM after 24 hrs by flow cytometry. Type of data set: functional. In a few lines:
(§5)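 Jurkat T cells were treated with compound for 24 h, with DMSO-only and untreated controls, then stained with a FITC-labelled substrate for cleaved caspase-3 (NucView-488). The apoptotic fraction was the percentage of cells with increased green fluorescence by flow cytometry. Cell death, taken as reduced size and granularity on FSC/SSC, was measured in parallel. Assays were run in triplicate.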

In data set [8] the test system is Jurkat. Put plainly: Inhibition of NF-kappaB-mediated TNF expression in human Jurkat T cells coexpressing GFP reporter gene at 1 uM by flow cytometry. The class given is cell-based. The procedure, abridged: as §4
Data set [9] relates to Jurkat. Put plainly: Cytotoxicity against human Jurkat T cells assessed as cell death at 0.1 uM after 24 hrs by flow cytometry. The class given is functional. The procedure, abridged:
as §1

Data set [10] has as its system PBMC. Put plainly: Cytotoxicity against human PBMC assessed as cell death at 1 to 10 uM. The class given is cell-based.
The subject of data set [11] is PBMC. The data set is described as follows: Inhibition of PMA-induced TNF production in human PBMC at 1 uM by RT-PCR. Type of data set: functional, cell-based. In a few lines:
(§6)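 PBMCs from healthy volunteers were freshly isolated, activated, and cultured with compound or DMSO for 2 h. Endogenous TNF mRNA was quantified by reverse transcription and real-time PCR (50 cycles: 95 °C 10 s, 55 °C 15 s, 72 °C 20 s) and normalised to β-actin.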

For data set [12], the system named is Jurkat. Put plainly: Induction of apoptosis in human Jurkat T cells at 1 uM after 24 hrs by flow cytometry. The class given is functional. In a few lines: as §3
Data set [13] concerns Jurkat. Put plainly: Induction of apoptosis in human Jurkat T cells at 0.1 uM after 24 hrs by flow cytometry. The class given is functional. The procedure, abridged:
as §5

The subject of data set [14] is Jurkat. Put plainly: Inhibition of NF-kappaB-mediated TNF expression in human Jurkat T cells coexpressing GFP reporter gene at 0.1 uM by flow cytometry. Type of data set: cell-based. In a few lines: as §4
In data set [15] the test system is Jurkat. Put plainly: Cytotoxicity against human Jurkat T cells assessed as viable cells at 0.1 uM after 24 hrs by flow cytometry. Type of data set: functional. The conditions noted are these: read-out: Activity. In a few lines: as §2
In data set [16] the test system is PBMC. Put plainly: Inhibition of PMA-induced TNF production in human PBMC at 10 uM by RT-PCR. The class given is functional, cell-based. In a few lines: as §6
For data set [17], the system named is Jurkat. The data set is described as follows: Cytotoxicity against human Jurkat T cells assessed as viable cells at 1 uM after 24 hrs by flow cytometry. The class given is functional. Particulars: read-out: Activity. The procedure, abridged: as §2

The inhibition is the drop in the measured response relative to a control, in per cent. A high value points to a response far below the control.

SMILES strings stand for the structures. The source made the active and inactive calls. The calls are words filed in the database; no cut-off is given here.

With `CC(C)Oc1ccc(-c2ccc3c(c2)C(=O)N(C2CCC(=O)NC2=O)C3=O)cc1` (racemic), the Activity with Jurkat [1] is 51%; in the data set on Jurkat [3], 12%; in the data set on Jurkat [4], 14%; with Jurkat [7], 34%. Also, the viability at 10 µM with Jurkat [2] stood at 90%. In addition, the inhibition with Jurkat [5] amounted to 59%; with Jurkat [6], 10%.

As to `CC(C)Cc1ccc(-c2cccc3c2C(=O)N(C2CCC(=O)NC2=O)C3=O)cc1` (racemic), the Activity stood at 94% in the data set on Jurkat [1], 7% in the data set on Jurkat [3] and 96% in the data set with Jurkat [7]. Moreover, in the data set with Jurkat [2], the viability at 10 µM came to 90%. Further, the inhibition with Jurkat [5] was 86%; in the data set on Jurkat [6], 7%.

Turning to `CC(C)Cc1ccc(-c2ccc3c(c2)C(=O)N(C2CCC(=O)NC2=O)C3=O)cc1` (racemic), the Activity in the data set with Jurkat [1] worked out at 21%; with Jurkat [3], 7%; with Jurkat [4], 6%; in the data set on Jurkat [7] it was 22%. Also, the viability at 10 µM in the data set on Jurkat [2] was 89%. The inhibition with Jurkat [5] came out at 90%; with Jurkat [6] it was 5%.

Turning to `CC(C)Oc1ccc(-c2cccc3c2C(=O)N(C2CCC(=O)NC2=O)C3=O)cc1` (racemic), the Activity in the data set with Jurkat [1] was determined as 33%; in the data set with Jurkat [3] it was 8%; in the data set with Jurkat [7], 30%. Moreover, in the data set on Jurkat [2], the viability at 10 µM was determined as 90%. The inhibition in the data set on Jurkat [5] turned out to be 47%; with Jurkat [6] it was 8%.

As for `O=CC#Cc1ccc2c(c1)C(=O)N(C1CCC(=O)NC1=O)C2=O` (racemic), the inhibition in the data set on Jurkat [8] was 5%; in the data set on Jurkat [14], 4%; in the data set on Jurkat [5], 85%; in the data set on Jurkat [6], 86%. Besides, the Activity in the data set on Jurkat [9] is 4%; in the data set on PBMC [10], “Active”; in the data set on Jurkat [3], 84%; with Jurkat [12], 7%; in the data set on Jurkat [13] it was 7%; in the data set with Jurkat [4] it was 86%. Further, the outcome in the data set on PBMC [11] and with PBMC [16] was Active. Further, the viability at 10 µM with Jurkat [2] worked out at 25%. Moreover, the viability at 0.1 µM in the data set with Jurkat [15] was 96%. The viability at 1 µM in the data set with Jurkat [17] worked out at 95%.

On to `CC(=O)c1ccc(-c2ccc3c(c2)C(=O)N(C2CCC(=O)NC2=O)C3=O)cc1` (racemic), for which the inhibition in the data set with Jurkat [5] worked out at 26%.

Consider `CC(=O)c1ccc(-c2cccc3c2C(=O)N(C2CCC(=O)NC2=O)C3=O)cc1` (racemic), for which the inhibition in the data set with Jurkat [5] stood at 17%.

`CC(C)(C)C#Cc1ccc2c(c1)C(=O)N(C1CCC(=O)NC1=O)C2=O` (racemic) had an inhibition with Jurkat [5] of 19%.

Take `CC(C)(C)C#Cc1cccc2c1C(=O)N(C1CCC(=O)NC1=O)C2=O` (racemic): in the data set on Jurkat [5], the inhibition is 24%.

As to `CC(C)(O)C#Cc1ccc2c(c1)C(=O)N(C1CCC(=O)NC1=O)C2=O` (racemic), the inhibition with Jurkat [5] came out at 20%.

Compound `CC(C)(O)C#Cc1cccc2c1C(=O)N(C1CCC(=O)NC1=O)C2=O` (racemic) gave an inhibition in the data set on Jurkat [5] of 6%.

On to `CNCC#Cc1ccc2c(c1)C(=O)N(C1CCC(=O)NC1=O)C2=O` (racemic), for which, in the data set with Jurkat [5], the inhibition is 10%.

In the case of `Cc1ccc(-c2ccc3c(c2)C(=O)N(C2CCC(=O)NC2=O)C3=O)cc1` (racemic), the inhibition in the data set on Jurkat [5] is 14%.

In the case of `Cc1ccc(-c2cccc3c2C(=O)N(C2CCC(=O)NC2=O)C3=O)cc1` (racemic), in the data set with Jurkat [5], the inhibition stood at 10%.

`N#CCCCC#Cc1ccc2c(c1)C(=O)N(C1CCC(=O)NC1=O)C2=O` (racemic) came in with an inhibition in the data set with Jurkat [5] of 12%.

As for `N#CCCCC#Cc1cccc2c1C(=O)N(C1CCC(=O)NC1=O)C2=O` (racemic), in the data set with Jurkat [5], the inhibition came to 9%.

`NC(=O)c1ccc(-c2ccc3c(c2)C(=O)N(C2CCC(=O)NC2=O)C3=O)cc1` (racemic): in the data set with Jurkat [5], the inhibition was determined as 10%.

In the case of `NC(=O)c1ccc(-c2cccc3c2C(=O)N(C2CCC(=O)NC2=O)C3=O)cc1` (racemic), in the data set with Jurkat [5], the inhibition turned out to be 14%.

Regarding `O=C1CCC(N2C(=O)c3ccc(-c4ccc(O)cc4)cc3C2=O)C(=O)N1` (racemic), the inhibition in the data set with Jurkat [5] turned out to be 11%.

In the case of `O=C1CCC(N2C(=O)c3ccc(-c4ccccc4)cc3C2=O)C(=O)N1` (racemic), the inhibition in the data set with Jurkat [5] is 12%.

With `O=C1CCC(N2C(=O)c3ccc(C#CCO)cc3C2=O)C(=O)N1` (racemic), the inhibition in the data set with Jurkat [5] was determined as 10%.

In the data set with Jurkat [5], `O=C1CCC(N2C(=O)c3ccc(C#Cc4ccccc4)cc3C2=O)C(=O)N1` (racemic) displayed an inhibition of 6%.

`O=C1CCC(N2C(=O)c3cccc(-c4ccc(O)cc4)c3C2=O)C(=O)N1` (racemic) displayed an inhibition in the data set with Jurkat [5] of 19%.

Turning to `O=C1CCC(N2C(=O)c3cccc(-c4ccccc4)c3C2=O)C(=O)N1` (racemic), the inhibition with Jurkat [5] came to 14%.

In turn, `O=C1CCC(N2C(=O)c3cccc(C#CCO)c3C2=O)C(=O)N1` (racemic) yielded an inhibition in the data set with Jurkat [5] of 7%.

Regarding `O=C1CCC(N2C(=O)c3cccc(C#Cc4ccccc4)c3C2=O)C(=O)N1` (racemic), the inhibition in the data set with Jurkat [5] is 13%.

Turning to `O=C1CCC(N2C(=O)c3ccccc3C2=O)C(=O)N1` (racemic) [THALIDOMIDE], the Activity in the data set with Jurkat [3] was 7%; in the data set on Jurkat [4], 6%; in the data set on Jurkat [7], 9%. In addition, the inhibition in the data set with Jurkat [5] worked out at 6%; in the data set with Jurkat [6], 4%.
